Assay results from ChEMBL document CHEMBL3785077 (J Med Chem, 2016).
Active and inactive are the calls of the source. No cut-off for these calls is given here.

Key:
Acetylcholinesterase [1] = biological target: T1, Acetylcholinesterase (Homo sapiens, UniProt P22303); assay: Inhibition of human acetylcholinesterase using […] as substrate at 10 uM preincubated for 4.5 mins followed by substrate addition measured after 2.5 mins by Ellman's spectrophotometric method
Cholinesterase [2] = biological target: T2, Cholinesterase (Equus caballus, UniProt P81908); assay: Inhibition of equine serum butyrylcholinesterase using […] as substrate preincubated for 30 mins followed by substrate addition measured after 2.5 mins by Ellman's spectrophotometric method
T2 sequence (P81908 whole entry): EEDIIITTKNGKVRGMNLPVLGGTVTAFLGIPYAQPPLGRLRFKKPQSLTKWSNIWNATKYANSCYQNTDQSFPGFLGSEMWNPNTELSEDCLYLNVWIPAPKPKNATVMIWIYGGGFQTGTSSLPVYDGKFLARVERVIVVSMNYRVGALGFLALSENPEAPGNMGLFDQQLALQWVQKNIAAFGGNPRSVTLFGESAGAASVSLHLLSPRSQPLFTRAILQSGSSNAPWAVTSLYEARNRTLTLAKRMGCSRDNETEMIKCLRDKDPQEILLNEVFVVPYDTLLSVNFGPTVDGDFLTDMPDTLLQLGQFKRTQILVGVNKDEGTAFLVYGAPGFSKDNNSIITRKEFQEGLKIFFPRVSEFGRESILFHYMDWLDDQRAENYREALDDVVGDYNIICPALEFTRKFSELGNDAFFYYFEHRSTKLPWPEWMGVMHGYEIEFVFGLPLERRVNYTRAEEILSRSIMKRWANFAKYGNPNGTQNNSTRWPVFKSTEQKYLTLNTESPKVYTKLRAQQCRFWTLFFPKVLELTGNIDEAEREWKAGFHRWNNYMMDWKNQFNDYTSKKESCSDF
How it was run: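 Ellman assay at 25 °C in phosphate buffer pH 8.0. Enzyme (AChE from human erythrocytes, BChE from equine or human serum; 2.5 units/mL stock with 2 mg/mL BSA) and DTNB (0.3 mM in assay) preincubated with compound from ethanol stocks (1 nM−1 mM in assay). Ethanol control, triplicates, IC50 from activity vs log concentration.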

Cholinesterase [3] = biological target: T2, Cholinesterase; assay: Inhibition of equine serum butyrylcholinesterase using […] as substrate preincubated for 4.5 mins followed by substrate addition measured after 2.5 mins by Ellman's spectrophotometric method
How it was run: (§1)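 Ellman assay at 25 °C in phosphate buffer pH 8.0. Enzyme (AChE from human erythrocytes, BChE from equine or human serum; 2.5 units/mL stock with 2 mg/mL BSA) and DTNB (0.3 mM in assay) preincubated with compound from ethanol stocks (1 nM−1 mM in assay). Acetyl- or butyrylthiocholine added (452 μM in assay), absorbance at 412 nm after 2.5 min. Ethanol control, triplicates, IC50 from activity vs log concentration.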

Acetylcholinesterase [4] = biological target: T1, Acetylcholinesterase; assay: Inhibition of human acetylcholinesterase using […] as substrate preincubated for 4.5 mins followed by substrate addition measured after 2.5 mins by Ellman's spectrophotometric method; how it was run: as §1
Acetylcholinesterase [5] = biological target: T1, Acetylcholinesterase; assay: Inhibition of human acetylcholinesterase using […] as substrate at 100 uM preincubated for 4.5 mins followed by substrate addition measured after 2.5 mins by Ellman's spectrophotometric method
Acetylcholinesterase [6] = biological target: T1, Acetylcholinesterase; assay: Inhibition of human acetylcholinesterase using […] as substrate at 500 uM preincubated for 4.5 mins followed by substrate addition measured after 2.5 mins by Ellman's spectrophotometric method
[7] = biological target: Cholinesterase (Equus caballus) (UniProt P81908); assay: Pseudo-irreversible inhibition of equine serum butyrylcholinesterase assessed as carbamoylation rate of inhibitor from reversible enzyme inhibitor complex to carbamoylated enzyme using p-nitrophenyl butyrate as substrate preincubated for 5 to 40 mins followed by substrate addition by double reciprocal plot analysis
Sequence of Cholinesterase (Equus caballus) (P81908 whole entry): as above

[8] = biological target: Cholinesterase (Equus caballus) (UniProt P81908); assay: Pseudo-irreversible inhibition of equine serum butyrylcholinesterase assessed as ratio of carbamoylation rate of inhibitor to apparent affinity between enzyme and inhibitor at equilibrium state using p-nitrophenyl butyrate as substrate preincubated for 5 to 40 mins followed by substrate addition by double reciprocal plot analysis
[9] = biological target: Cholinesterase (Equus caballus) (UniProt P81908); assay: Pseudo-irreversible inhibition of equine serum butyrylcholinesterase assessed as apparent affinity between enzyme and inhibitor at equilibrium state using p-nitrophenyl butyrate as substrate preincubated for 5 to 40 mins followed by substrate addition by double reciprocal plot analysis
[10] = Neurotoxicity against mouse HT22 cells assessed as cell viability up to 10 uM after 24 hrs by MTT assay; type: toxicity, cell-based, HT-22; conditions: read-out: Activity
How it was run: (§2)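 Murine hippocampal HT-22 cells in high-glucose DMEM with 10% heat-inactivated FCS, 37 °C, 5% CO2. […] MTT 3 h, SDS lysis, absorbance at 560 nm, viability as % of untreated cells.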

HT-22 [11] = assay: Neuroprotective activity against glutamate-induced oxycytotic cell death in mouse HT22 cells assessed as cell viability at 5 to 25 uM after 24 hrs by MTT assay; type: functional, cell-based; how it was run: as §2
[12] = Antioxidant activity assessed as trolox equivalents of AAPH radical scavenging activity preincubated for 15 mins followed by AAPH addition measured every 60 secs for 90 mins by ORAC assay; type: physicochemical; conditions: 1.5 h
How it was run: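 ORAC-FL: compound (1−5 μM) with fluorescein (300 nM final) in 75 mM phosphate buffer pH 7.4, 15 min at 37 °C, then AAPH (12 mM final). Fluorescence read every 60 s for 90 min (ex 485/em 535 nm). […] Samples in quadruplicate, ≥4 independent runs.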

[13] = Neurotoxicity against mouse HT22 cells assessed as cell viability at 1 and 5 uM after 24 hrs by MTT assay; type: toxicity, cell-based; conditions: ht-22, 24 h
How it was run: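 HT-22 murine hippocampal cells grown in high-glucose DMEM plus 10% heat-inactivated FCS at 37 °C, 5% CO2. After 24 h culture in plates, treated 24 h with compound (DMSO ≤0.1% final) without glutamate. Viability read by MTT (3 h), SDS lysis buffer pH 4.1, absorbance at 560 nm, given as percent of untreated control.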

HT-22 [14] = assay: Neuroprotective activity against glutamate-induced oxycytotic cell death in mouse HT22 cells assessed as cell viability at 5 uM after 24 hrs by MTT assay; type: functional, cell-based
How it was run: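 Murine hippocampal HT-22 cells in high-glucose DMEM with 10% heat-inactivated FCS, 37 °C, 5% CO2. […] MTT (4 mg/mL in PBS, diluted 1:10 in medium) for 3 h, lysis in 10% SDS pH 4.1, absorbance 560 nm; viability as % of untreated cells.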

T1 sequence (P22303 whole entry): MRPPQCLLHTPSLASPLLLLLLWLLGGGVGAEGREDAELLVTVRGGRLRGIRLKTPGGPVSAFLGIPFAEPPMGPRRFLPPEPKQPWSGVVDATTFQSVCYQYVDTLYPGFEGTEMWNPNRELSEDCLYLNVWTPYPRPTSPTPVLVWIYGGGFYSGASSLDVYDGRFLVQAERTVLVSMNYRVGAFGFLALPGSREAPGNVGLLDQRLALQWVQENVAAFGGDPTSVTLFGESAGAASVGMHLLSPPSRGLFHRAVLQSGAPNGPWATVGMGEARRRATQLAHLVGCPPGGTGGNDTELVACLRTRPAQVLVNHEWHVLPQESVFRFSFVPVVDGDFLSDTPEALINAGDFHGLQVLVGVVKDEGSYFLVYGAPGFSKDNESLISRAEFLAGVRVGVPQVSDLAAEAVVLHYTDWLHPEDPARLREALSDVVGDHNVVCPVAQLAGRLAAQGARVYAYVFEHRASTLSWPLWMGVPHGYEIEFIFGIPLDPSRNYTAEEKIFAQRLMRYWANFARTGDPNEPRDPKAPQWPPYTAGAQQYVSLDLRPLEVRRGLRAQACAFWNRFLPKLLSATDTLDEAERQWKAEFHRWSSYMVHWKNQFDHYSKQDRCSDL

## CCCCCCCNC(=O)Oc1ccc2c(c1)CN(C)C(c1ccccc1C)N2C (stereo unspecified)
Acetylcholinesterase [1]
  inhibition: 18%
Cholinesterase [2]
  IC50: 0.251 µM

## Cc1ccccc1C1N(C)Cc2cc(O)ccc2N1C (stereo unspecified)
Cholinesterase [3]
  IC50: 92.4 µM
Acetylcholinesterase [4]
  IC50: 143 µM

## CCCCCCCNC(=O)Oc1ccc2c(c1)CN(C)C(c1ccsc1)N2C (stereo unspecified)
Acetylcholinesterase [5]
  inhibition: 13%
Cholinesterase [2]
  IC50: 0.022 µM

## CN1Cc2cc(O)ccc2N(C)C1c1ccccc1Cl (stereo unspecified)
Cholinesterase [3]
  IC50: 56 µM
Acetylcholinesterase [6]
  inhibition: 60%

## CCCCCCCNC(=O)Oc1ccc2c(c1)CN(C)C(c1ccc(Cl)cc1)N2C (stereo unspecified)
Acetylcholinesterase [5]
  inhibition: 24%
Cholinesterase [2]
  IC50: 0.115 µM

## CCCCCCCNC(=O)Oc1ccc2c(c1)CN(C)C(c1cccc(OC)c1)N2C (stereo unspecified)
[7]
  K: 0.18 min⁻¹
Acetylcholinesterase [5]
  inhibition: 10%
[8]
  Ratio: 0.29 µM⁻¹ min⁻¹
Cholinesterase [2]
  IC50: 0.208 µM
[9]
  K: 622 nM

## CCCCCCCNC(=O)Oc1ccc2c(c1)CN(C)C(c1ccoc1)N2C (stereo unspecified)
Acetylcholinesterase [5]
  inhibition: 12%
Cholinesterase [2]
  IC50: 0.083 µM

## CCCCCCCNC(=O)Oc1ccc2c(c1)CN(C)C(c1ccc(OC)cc1)N2C (stereo unspecified)
[7]
  K: 0.24 min⁻¹
Acetylcholinesterase [5]
  inhibition: 14%
[10]
  viability at 24 h: > 80%
[8]
  Ratio: 0.2 µM⁻¹ min⁻¹
HT-22 [11]
  Activity: Active
[12]
  Activity: 0.5 equiv
Cholinesterase [2]
  IC50: 0.875 µM
[9]
  K: 1200 nM

## CN1Cc2cc(O)ccc2N(C)C1c1cc[nH]c1 (stereo unspecified)
Cholinesterase [3]
  IC50: 15.3 µM
Acetylcholinesterase [4]
  IC50: 116 µM

## CCCCCCCNC(=O)Oc1ccc2c(c1)CN(C)C(c1ccc(C(F)(F)F)cc1)N2C (stereo unspecified)
[7]
  K: 0.05 min⁻¹
Acetylcholinesterase [5]
  inhibition: 59%
[8]
  Ratio: 0.07 µM⁻¹ min⁻¹
Cholinesterase [2]
  IC50: 2.7 µM
[9]
  K: 756 nM

## COc1cccc(C2N(C)Cc3cc(O)ccc3N2C)c1 (stereo unspecified)
Cholinesterase [3]
  IC50: 7.8 µM
Acetylcholinesterase [6]
  inhibition: 61%

## CN1Cc2cc(O)ccc2N(C)C1c1ccc(C(F)(F)F)cc1 (stereo unspecified)
Cholinesterase [3]
  IC50: 64.6 µM

## CN1Cc2cc(O)ccc2N(C)C1c1ccccc1 (stereo unspecified)
Cholinesterase [3]
  IC50: 39.9 µM
[13]
  Activity: Non-toxic
HT-22 [14]
  Activity: Active
[12]
  Activity: 3 equiv
Acetylcholinesterase [4]
  IC50: 327 µM

## CC(C)N1Cc2cc(O)ccc2N(C)C1c1ccccc1 (stereo unspecified)
Cholinesterase [3]
  IC50: 55.8 µM
Acetylcholinesterase [4]
  IC50: 253 µM

## Cc1cccc(C2N(C)Cc3cc(O)ccc3N2C)c1 (stereo unspecified)
Cholinesterase [3]
  IC50: 17.4 µM
Acetylcholinesterase [4]
  IC50: 437 µM

## CN1Cc2cc(O)ccc2N(C)C1c1cccs1 (stereo unspecified)
Cholinesterase [3]
  IC50: 63.2 µM
[13]
  Activity: Non-toxic
HT-22 [14]
  Activity: Active
[12]
  Activity: 3.4 equiv
Acetylcholinesterase [4]
  IC50: 226 µM

## CN1Cc2cc(O)ccc2N(C)C1c1ccc(F)cc1 (stereo unspecified)
Cholinesterase [3]
  IC50: 58.9 µM
Acetylcholinesterase [4]
  IC50: 143 µM

## CN1Cc2cc(O)ccc2N(C)C1c1cccnc1 (stereo unspecified)
Cholinesterase [3]
  IC50: 70.7 µM
Acetylcholinesterase [6]
  inhibition: 61%

## CCCCCCCNC(=O)Oc1ccc2c(c1)CN(C)C(c1ccc3ccccc3c1)N2C (stereo unspecified)
Acetylcholinesterase [1]
  inhibition: 5%
Cholinesterase [2]
  IC50: 0.374 µM

## CCCCCCCNC(=O)Oc1ccc2c(c1)CN(C)C(c1ccc(C)cc1)N2C (stereo unspecified)
Acetylcholinesterase [5]
  inhibition: 9%
Cholinesterase [2]
  IC50: 0.231 µM

## CCCCCCCNC(=O)Oc1ccc2c(c1)CN(C)C(c1ccncc1)N2C (stereo unspecified)
Acetylcholinesterase [5]
  inhibition: 16%
Cholinesterase [2]
  IC50: 0.723 µM

## CCCCCCCNC(=O)Oc1ccc2c(c1)CN(C)C(c1cccnc1)N2C (stereo unspecified)
Acetylcholinesterase [5]
  inhibition: 18%
Cholinesterase [2]
  IC50: 0.565 µM

## CCCCCCCNC(=O)Oc1ccc2c(c1)CN(C(C)C)C(c1ccccc1)N2C (stereo unspecified)
[7]
  K: 0.16 min⁻¹
Acetylcholinesterase [5]
  inhibition: 33%
[8]
  Ratio: 0.86 µM⁻¹ min⁻¹
Cholinesterase [2]
  IC50: 0.021 µM
[9]
  K: 186 nM

## CN1Cc2cc(O)ccc2N(C)C1c1cccc(Cl)c1 (stereo unspecified)
Cholinesterase [3]
  IC50: 2.1 µM
Acetylcholinesterase [4]
  IC50: 242 µM

## CCCCCCCNC(=O)Oc1ccc2c(c1)CN(C)C(c1cccc(Cl)c1)N2C (stereo unspecified)
[7]
  K: 0.16 min⁻¹
Acetylcholinesterase [5]
  inhibition: 39%
[8]
  Ratio: 0.7 µM⁻¹ min⁻¹
Cholinesterase [2]
  IC50: 0.096 µM
[9]
  K: 227 nM

## CCCCCCCNC(=O)Oc1ccc2c(c1)CN(C)C(c1ccccc1OC)N2C (stereo unspecified)
Acetylcholinesterase [1]
  inhibition: 47%
Cholinesterase [2]
  IC50: 0.238 µM

## CN1Cc2cc(O)ccc2N(C)C1c1ccc(Cl)cc1 (stereo unspecified)
Cholinesterase [3]
  IC50: 13.8 µM
Acetylcholinesterase [4]
  IC50: 236 µM

## CN1Cc2cc(O)ccc2N(C)C1c1ccncc1 (stereo unspecified)
Cholinesterase [3]
  IC50: 2.1 µM
Acetylcholinesterase [4]
  IC50: 242 µM

## CCCCCCCNC(=O)Oc1ccc2nc(-c3ccccc3)ncc2c1
[7]
  K: 0.14 min⁻¹
Acetylcholinesterase [5]
  inhibition: 22%
[8]
  Ratio: 0.13 µM⁻¹ min⁻¹
Cholinesterase [2]
  IC50: 1.8 µM
[9]
  K: 1060 nM

## CN1Cc2cc(O)ccc2N(C)C1c1ccsc1 (stereo unspecified)
Cholinesterase [3]
  IC50: 194 µM
Acetylcholinesterase [6]
  inhibition: 52%

## CCCN1Cc2cc(O)ccc2N(C)C1c1ccccc1 (stereo unspecified)
Cholinesterase [3]
  IC50: 22.8 µM
Acetylcholinesterase [4]
  IC50: 279 µM

## CN1Cc2cc(O)ccc2N(C)C1c1cccc2ccccc12 (stereo unspecified)
Cholinesterase [3]
  IC50: 2.8 µM
Acetylcholinesterase [4]
  IC50: 342 µM

## CN1Cc2cc(O)ccc2N(C)C1c1ccoc1 (stereo unspecified)
Cholinesterase [3]
  IC50: 196 µM
Acetylcholinesterase [4]
  IC50: 342 µM

## CCCCCCCNC(=O)Oc1ccc2c(c1)CN(C)C(c1cccc(C)c1)N2C (stereo unspecified)
Acetylcholinesterase [5]
  inhibition: 27%
Cholinesterase [2]
  IC50: 0.199 µM

## COc1ccccc1C1N(C)Cc2cc(O)ccc2N1C (stereo unspecified)
Cholinesterase [3]
  IC50: 9.9 µM
Acetylcholinesterase [4]
  IC50: 193 µM

## CCCCCCCNC(=O)Oc1ccc2c(c1)CN(C)C(c1cccc3ccccc13)N2C (stereo unspecified)
Acetylcholinesterase [1]
  inhibition: 8%
[7]
  K: 0.03 min⁻¹
[8]
  Ratio: 1.92 µM⁻¹ min⁻¹
Cholinesterase [2]
  IC50: 36.2 µM
[9]
  K: 15.6 nM

## CCCCCCCNC(=O)Oc1ccc2c(c1)CN(CCC)C(c1ccccc1)N2C (stereo unspecified)
Acetylcholinesterase [5]
  inhibition: 46%
Cholinesterase [2]
  IC50: 0.04 µM

## CCCCCCCNC(=O)Oc1ccc2c(c1)CN(C)C(c1ccccc1Cl)N2C (stereo unspecified)
Acetylcholinesterase [1]
  inhibition: 48%
Cholinesterase [2]
  IC50: 0.474 µM

## CCCCCCCNC(=O)Oc1ccc2c(c1)CN(C)C(c1c(Cl)cccc1Cl)N2C (stereo unspecified)
Acetylcholinesterase [1]
  inhibition: 33%
[7]
  K: 0.23 min⁻¹
[8]
  Ratio: 0.06 µM⁻¹ min⁻¹
Cholinesterase [2]
  IC50: 0.531 µM
[9]
  K: 4120 nM

## CN1Cc2cc(O)ccc2N(C)C1c1c(Cl)cccc1Cl (stereo unspecified)
Cholinesterase [3]
  IC50: 7.1 µM
Acetylcholinesterase [4]
  IC50: 13.5 µM

## Cc1ccc(C2N(C)Cc3cc(O)ccc3N2C)cc1 (stereo unspecified)
Cholinesterase [3]
  IC50: 22.6 µM
Acetylcholinesterase [4]
  IC50: 110 µM

## Oc1ccc2nc(-c3ccccc3)ncc2c1
Cholinesterase [3]
  IC50: 98.1 µM
Acetylcholinesterase [6]
  inhibition: 20%
